# Measured values: ChEMBL document CHEMBL1641558, “A novel series of potent and selective EP(4) receptor ligands: facile modulation of agonism and antagonism” (Bioorg Med Chem Lett, 2011)
# pIC50, pKi: −log10 of the molar value.
# Target: T1, Prostaglandin E2 receptor EP4 subtype (Homo sapiens, UniProt P35408)
# Experiment: Antagonist activity at human prostanoid EP4 receptor expressed in HEK293 cells assessed as inhibition of PGE2-induced cAMP accumulation by scintillation proximity assay
# Assay type: functional, cell-based
# Summary of the method: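 HEK293 cells expressing EP4 receptors. Antagonism is read as inhibition of PGE2-evoked rise in intracellular cAMP, reported as IC50. Agonism is read as cAMP elevation in the same cells without PGE2, reported as EC50.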
# T1 sequence (P35408 whole entry): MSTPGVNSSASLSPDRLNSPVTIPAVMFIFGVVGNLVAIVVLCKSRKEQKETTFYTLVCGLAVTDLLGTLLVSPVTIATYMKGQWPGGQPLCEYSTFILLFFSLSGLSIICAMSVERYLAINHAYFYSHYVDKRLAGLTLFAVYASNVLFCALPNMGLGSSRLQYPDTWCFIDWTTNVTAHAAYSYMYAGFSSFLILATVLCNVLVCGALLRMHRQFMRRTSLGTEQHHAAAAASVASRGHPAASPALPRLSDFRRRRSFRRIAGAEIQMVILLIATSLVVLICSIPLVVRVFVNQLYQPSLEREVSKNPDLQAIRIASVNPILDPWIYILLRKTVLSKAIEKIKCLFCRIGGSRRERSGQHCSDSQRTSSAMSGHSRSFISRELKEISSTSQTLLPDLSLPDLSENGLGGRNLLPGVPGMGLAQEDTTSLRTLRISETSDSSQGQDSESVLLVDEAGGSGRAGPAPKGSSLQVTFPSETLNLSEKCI
row,Compound,pIC50
1,C[C@H](NC(=O)c1cccc2ccn(Cc3cccc(Cl)c3)c12)c1ccc(C(=O)O)cc1,8.22
2,C[C@H](NC(=O)c1cccc2c1N(Cc1cccc(C(N)=O)c1)CC2)c1ccc(C(=O)O)cc1,7.14

# Second part, the molecule after the results:
row,pIC50,Compound
1,8.89,C[C@H](NC(=O)c1cccc2c1N(Cc1ccc(-c3ccccc3)cc1)CC2)c1ccc(C(=O)O)cc1
2,6.59,C[C@H](NC(=O)c1cccc2c1N(Cc1cccnc1)CC2)c1ccc(C(=O)O)cc1

# Species on record: Homo sapiens
# Experiment: Selectivity ratio of Ki for human prostanoid EP2 receptor to Ki for human prostanoid EP4
row,Compound,Ratio Ki
1,C[C@H](NC(=O)c1cccc2c1N(Cc1ccc(C(F)(F)F)cc1)CC2)c1ccc(-c2nn[nH]n2)cc1,> 1000
2,C[C@H](NC(=O)c1cccc2ccn(Cc3cccc(Cl)c3)c12)c1ccc(C(=O)O)cc1,> 1000
3,C[C@H](NC(=O)c1cccc2c1N(Cc1cccc(C(N)=O)c1)CC2)c1ccc(C(=O)O)cc1,582

# Other lines, results leading:
row,Ratio Ki,Compound
1,> 179,C[C@H](NC(=O)c1cccc2c1N(Cc1ccc(C(=O)O)cc1)CC2)c1ccc(C(=O)O)cc1
2,139,C[C@H](NC(=O)c1cccc2c1N(Cc1ccc(-c3ccccc3)cc1)CC2)c1ccc(C(=O)O)cc1
3,> 127,C[C@H](NC(=O)c1cccc2c1N(Cc1cccnc1)CC2)c1ccc(C(=O)O)cc1

# Species on record: Homo sapiens
# Experiment: Selectivity ratio of Ki for human prostanoid EP3 receptor to Ki for human prostanoid EP4
row,Compound,Ratio Ki
1,C[C@H](NC(=O)c1cccc2c1N(Cc1ccc(C(F)(F)F)cc1)CC2)c1ccc(-c2nn[nH]n2)cc1,> 1000
2,C[C@H](NC(=O)c1cccc2ccn(Cc3cccc(Cl)c3)c12)c1ccc(C(=O)O)cc1,> 1000
3,C[C@H](NC(=O)c1cccc2c1N(Cc1cccc(C(N)=O)c1)CC2)c1ccc(C(=O)O)cc1,> 1000

# The remaining lines, values ahead:
row,Ratio Ki,Compound
1,> 1000,C[C@H](NC(=O)c1cccc2c1N(Cc1ccc(C(=O)O)cc1)CC2)c1ccc(C(=O)O)cc1
2,> 1000,C[C@H](NC(=O)c1cccc2c1N(Cc1ccc(-c3ccccc3)cc1)CC2)c1ccc(C(=O)O)cc1
3,> 1000,C[C@H](NC(=O)c1cccc2c1N(Cc1cccnc1)CC2)c1ccc(C(=O)O)cc1

# Target: T1, Prostaglandin E2 receptor EP4 subtype
# Experiment: Displacement of [3H]PGE2 from human prostanoid EP4 receptor expressed in HEK293-EBNA cells after 60 mins by scintillation counting
# Assay type: cell-based
row,pKi,Compound
1,7.27,C[C@H](NC(=O)c1cccc2c1N(Cc1ccc(C(=O)O)cc1)CC2)c1ccc(C(=O)O)cc1
2,7.52,C[C@H](NC(=O)c1cccc2c1N(Cc1cccc(C(N)=O)c1)CC2)c1ccc(C(=O)O)cc1
3,9.55,C[C@H](NC(=O)c1cccc2c1N(Cc1ccc(-c3ccccc3)cc1)CC2)c1ccc(C(=O)O)cc1
4,7.12,C[C@H](NC(=O)c1cccc2c1N(Cc1cccnc1)CC2)c1ccc(C(=O)O)cc1

# Species on record: Homo sapiens
# Experiment: Selectivity ratio of Ki for human prostanoid EP1 receptor to Ki for human prostanoid EP4
row,Compound,Ratio Ki
1,C[C@H](NC(=O)c1cccc2c1N(Cc1ccc(C(F)(F)F)cc1)CC2)c1ccc(-c2nn[nH]n2)cc1,> 1000
2,C[C@H](NC(=O)c1cccc2ccn(Cc3cccc(Cl)c3)c12)c1ccc(C(=O)O)cc1,> 1000
3,C[C@H](NC(=O)c1cccc2c1N(Cc1cccc(C(N)=O)c1)CC2)c1ccc(C(=O)O)cc1,> 1000

# Further lines, results first:
row,Ratio Ki,Compound
1,> 1000,C[C@H](NC(=O)c1cccc2c1N(Cc1ccc(C(=O)O)cc1)CC2)c1ccc(C(=O)O)cc1
2,> 1000,C[C@H](NC(=O)c1cccc2c1N(Cc1ccc(-c3ccccc3)cc1)CC2)c1ccc(C(=O)O)cc1
3,> 1000,C[C@H](NC(=O)c1cccc2c1N(Cc1cccnc1)CC2)c1ccc(C(=O)O)cc1

# Species on record: Homo sapiens
# Experiment: Selectivity ratio of Ki for human prostanoid FP receptor to Ki for human prostanoid EP4
row,Compound,Ratio Ki
1,C[C@H](NC(=O)c1cccc2c1N(Cc1ccc(C(F)(F)F)cc1)CC2)c1ccc(-c2nn[nH]n2)cc1,> 1000
2,C[C@H](NC(=O)c1cccc2ccn(Cc3cccc(Cl)c3)c12)c1ccc(C(=O)O)cc1,> 1000
3,C[C@H](NC(=O)c1cccc2c1N(Cc1cccc(C(N)=O)c1)CC2)c1ccc(C(=O)O)cc1,> 1000

# The remaining lines, values ahead:
row,Ratio Ki,Compound
1,> 1000,C[C@H](NC(=O)c1cccc2c1N(Cc1ccc(C(=O)O)cc1)CC2)c1ccc(C(=O)O)cc1
2,> 1000,C[C@H](NC(=O)c1cccc2c1N(Cc1ccc(-c3ccccc3)cc1)CC2)c1ccc(C(=O)O)cc1
3,> 1000,C[C@H](NC(=O)c1cccc2c1N(Cc1cccnc1)CC2)c1ccc(C(=O)O)cc1

# Species on record: Homo sapiens
# Experiment: Selectivity ratio of Ki for human prostanoid TP receptor to Ki for human prostanoid EP4
row,Compound,Ratio Ki
1,C[C@H](NC(=O)c1cccc2c1N(Cc1ccc(C(F)(F)F)cc1)CC2)c1ccc(-c2nn[nH]n2)cc1,> 1000
2,C[C@H](NC(=O)c1cccc2ccn(Cc3cccc(Cl)c3)c12)c1ccc(C(=O)O)cc1,> 1000
3,C[C@H](NC(=O)c1cccc2c1N(Cc1cccc(C(N)=O)c1)CC2)c1ccc(C(=O)O)cc1,> 1000

# Next, values leading:
row,Ratio Ki,Compound
1,> 1000,C[C@H](NC(=O)c1cccc2c1N(Cc1ccc(C(=O)O)cc1)CC2)c1ccc(C(=O)O)cc1
2,> 1000,C[C@H](NC(=O)c1cccc2c1N(Cc1ccc(-c3ccccc3)cc1)CC2)c1ccc(C(=O)O)cc1
3,> 1000,C[C@H](NC(=O)c1cccc2c1N(Cc1cccnc1)CC2)c1ccc(C(=O)O)cc1

# Species on record: Homo sapiens
# Experiment: Selectivity ratio of Ki for human prostanoid DP receptor to Ki for human prostanoid EP4
row,Compound,Ratio Ki
1,C[C@H](NC(=O)c1cccc2c1N(Cc1ccc(C(F)(F)F)cc1)CC2)c1ccc(-c2nn[nH]n2)cc1,> 1000
2,C[C@H](NC(=O)c1cccc2ccn(Cc3cccc(Cl)c3)c12)c1ccc(C(=O)O)cc1,16
3,C[C@H](NC(=O)c1cccc2c1N(Cc1cccc(C(N)=O)c1)CC2)c1ccc(C(=O)O)cc1,461

# Continued, values first:
row,Ratio Ki,Compound
1,> 73,C[C@H](NC(=O)c1cccc2c1N(Cc1ccc(C(=O)O)cc1)CC2)c1ccc(C(=O)O)cc1
2,57,C[C@H](NC(=O)c1cccc2c1N(Cc1ccc(-c3ccccc3)cc1)CC2)c1ccc(C(=O)O)cc1
3,> 50,C[C@H](NC(=O)c1cccc2c1N(Cc1cccnc1)CC2)c1ccc(C(=O)O)cc1

# Species on record: Homo sapiens
# Experiment: Selectivity ratio of Ki for human prostanoid IP receptor to Ki for human prostanoid EP4
row,Compound,Ratio Ki
1,C[C@H](NC(=O)c1cccc2c1N(Cc1ccc(C(F)(F)F)cc1)CC2)c1ccc(-c2nn[nH]n2)cc1,> 1000
2,C[C@H](NC(=O)c1cccc2ccn(Cc3cccc(Cl)c3)c12)c1ccc(C(=O)O)cc1,> 1000
3,C[C@H](NC(=O)c1cccc2c1N(Cc1cccc(C(N)=O)c1)CC2)c1ccc(C(=O)O)cc1,> 1000

# Results, then the molecule that gave them:
row,Ratio Ki,Compound
1,> 1000,C[C@H](NC(=O)c1cccc2c1N(Cc1ccc(C(=O)O)cc1)CC2)c1ccc(C(=O)O)cc1
2,> 1000,C[C@H](NC(=O)c1cccc2c1N(Cc1ccc(-c3ccccc3)cc1)CC2)c1ccc(C(=O)O)cc1
3,> 1000,C[C@H](NC(=O)c1cccc2c1N(Cc1cccnc1)CC2)c1ccc(C(=O)O)cc1
